High-throughput results deposited in PubChem by Broad Institute.
ERAP1 inh: ERAP1 (human) enzyme inhibition; 340,000 compounds, 0.15% hits; Q9NZ08; recombinant ERAP1, Leu-AMC fluorescence, 60 min; inhibition, % at 10.7 µM;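 active = mean replicate inhibition of at least 30%, or all replicates individually reaching that 30% level; inactive = mean below 30% and not every replicate reaching it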;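 also: 0% = neutral control wells and 100% = L-leucinethiol positive control wells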
CFTR F508del cor: correctors of CFTR F508del function in bronchial epithelial cells; CFBE cells, YFP halide quenching; stimulated with forskolin plus potentiator P3; % fluorescence drop versus neutral controls; 350,000 compounds, 0.36% hits; AID 720511; activity (quench increase), % at 7.58 µM;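 active = mean added fluorescence quench of at least 8% versus neutral control, with both replicates also reaching 8%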;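 also: cells transiently co-express mutant CFTR-F508del with the halide-sensitive YFP; corrector assay measuring rescue of mutant channel to the surface after 24 h compound exposure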
SIRT5 inh: inhibitors of human sirtuin-5 desuccinylase. Q9NXA8. Purified SirT5, succinyl-peptide AMC, trypsin-coupled fluorescence. inhibition, % at 15 µM. 330,000 compounds, 1.1% hits. AID 652115; in the data active = inhibition above about 15%
Target sequence (Q9NXA8 whole entry, looked up): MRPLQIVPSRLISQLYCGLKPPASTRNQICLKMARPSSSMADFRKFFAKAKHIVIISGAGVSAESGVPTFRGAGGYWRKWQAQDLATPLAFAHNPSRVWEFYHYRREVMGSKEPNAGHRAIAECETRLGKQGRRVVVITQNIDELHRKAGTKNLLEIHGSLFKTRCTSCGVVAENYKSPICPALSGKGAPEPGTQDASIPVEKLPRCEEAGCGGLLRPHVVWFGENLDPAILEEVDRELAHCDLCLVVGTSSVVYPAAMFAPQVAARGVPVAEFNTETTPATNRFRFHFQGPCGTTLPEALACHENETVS
rRNA inh HTS: inhibitors of bacterial rRNA selective over humanized ribosomes; GFP signal change (wild-type ribosome), % (test concentration not listed); 350,000 compounds, 1.6% hits; E. coli WT GFP vs humanized-ribosome RFP mutants, fluorescence, 24 h; stronger effect = lower value; DMSO median 0, no signal -100;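 active = significant combined selectivity score with lowered wild-type GFP, culture density cut under 30%, mutant RFP and density less affected; inactive = any of these conditions unmet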
S100A4 inh HTS: S100A4-myosin IIA interaction inhibition. P26447. inhibition, % at 10.7 µM. AID 652163. 360,000 compounds, 0.14% hits. S100A4/TAMRA-MyoIIA peptide fluorescence polarization;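 active = mean inhibition of at least 70% across replicates, with every replicate also reaching that level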
Target sequence (P26447 whole entry, looked up): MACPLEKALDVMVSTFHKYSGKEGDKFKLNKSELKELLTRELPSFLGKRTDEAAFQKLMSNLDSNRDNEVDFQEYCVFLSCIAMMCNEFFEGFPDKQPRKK
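Compound dosing: one dose per compound; test system: human S100A4 monomer with TAMRA-labelled myosin IIA peptide; probe or stimulus: TAMRA-labelled myosin IIA heavy-chain peptide probe, 5 nM; medium: HEPES buffer with Ca2+, pH 7.2; schedule: 5 min incubation before reading; benchmarks: neutral control DMSO, positive control TFP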
Numbers without * were called inactive; . = no result shown. Sampled rows, rich in hits. Any-hit rate of the full collection: about 3.1%.

SMILES	ERAP1 inh	CFTR F508del cor	SIRT5 inh	rRNA inh HTS	S100A4 inh HTS
CCS(=O)(=O)Nc1ccc2c(c1)C(=O)N(C)C[C@H](OC)[C@@H](C)CN(C(=O)COC)[C@H](C)CO2	1	-1	0	2	-1
C/C=C/c1ccc([C@@H]2[C@H](CO)N(C(=O)CC)C23CN(S(C)(=O)=O)C3)cc1	1	2	-1	1	-4
C[C@@H]1CCCCO[C@H](CN(C)C(=O)C2CCCCC2)[C@H](C)CN([C@@H](C)CO)C(=O)c2cc(NS(=O)(=O)c3cccs3)ccc2O1	-6	4	4	-4	-9
C[C@@H]1CN([C@H](C)CO)C(=O)c2cc(-c3cccc(F)c3)cnc2O[C@H]1CN(C)C(=O)C1CCCCC1	1	-3	2	-5	-6
COc1cccc2c1-c1c(O)cccc1C2=O	-2	1	-3	-6	-7
COc1ccc(S(=O)(=O)Nc2ccc3c(c2)C(=O)N([C@@H](C)CO)C[C@H](C)[C@@H](CN(C)S(=O)(=O)c2cccs2)OCCCC[C@H](C)O3)cc1	1	1	-1	-1	-10
C[C@@H]1CCCCO[C@@H](CN(C)C)[C@@H](C)CN([C@@H](C)CO)C(=O)c2cc(NS(=O)(=O)c3ccc(Cl)cc3)ccc2O1	-70	0	1	3	3
COc1ccc(NC(=O)CN(c2ccccc2)S(=O)(=O)c2ccccc2)c(OC)c1	0	0	0	-24*	4
Cc1cc(=O)oc2c(CN3CCOCC3)c(O)ccc12	10	-1	-123	5	-6
Nc1ncnc2nc(SCC(=O)Nc3ccccc3F)[nH]c12	-3	4	8	-1	8
COCc1cn(CC[C@H]2CC[C@@H](NC(=O)Nc3ccccc3)[C@H](CO)O2)nn1	-5	3	2	-1	-5
COc1ccc([Si](C)(C)[C@H]2[C@H](CCn3cc([C@H](O)c4ccccc4)nn3)O[C@@]3(C(=O)N(Cc4cccc(N5CCC5=O)c4)c4ccccc43)[C@@H]2C)cc1	0	0	5	.	12
Cc1ccc(NCCN(C)C)c2c(=O)c3cc(O)ccc3sc12	64*	1	5	-56	1
O=C(c1ccc2c(=O)n(C3CCCC3)c(=S)[nH]c2c1)N1CCCCCC1	-3	1	0	-28*	-1
COc1ccc2c(CN3CCCC3)cc(=O)oc2c1	1	-3	19*	14	-3
CN1CCN(S(=O)(=O)c2ccc(C3CCCCC3)cc2)CC1	96*	-1	-2	6	-5
O=c1c2ccccc2sn1-c1ccc(Cl)cc1Cl	81*	0	0	-23	-3
Cc1ccc(S(=O)(=O)NCc2ccccc2NS(=O)(=O)c2ccc(C)cc2)cc1	.	2	-4	-35	7
C[C@@H]1CN([C@H](C)CO)C(=O)c2c(c3ccccc3n2C)-c2ccccc2CO[C@H]1CN(C)S(=O)(=O)c1ccc([N+](=O)[O-])cc1	-1	5	32*	-1	5
Cc1ccc2oc(C(=O)NCc3ccc(S(N)(=O)=O)cc3)cc(=O)c2c1	2	1	0	7	0
Cc1ccc(S(=O)(=O)N2CCN(C(=O)CN(Cc3ccco3)Cc3cccs3)CC2)cc1	1	29*	-3	2	0
CCOC(=O)CC(=O)CSc1nc2c(sc(=S)n2-c2ccc(OCC)cc2)c(=O)[nH]1	5	0	-1	-28*	-4
COc1ccccc1OCC(O)CN1C(=O)NC(C)(C)C1=O (stereo unspecified)	-1	9.4*	.	7	1
Cc1c([N+](=O)[O-])cc(C(=O)NCc2ccc(F)cc2)cc1[N+](=O)[O-]	-2	2	111*	4	6
O=C(c1ccc2ccccc2c1O)N1CCCCC1	2	0	.	-5	15
O=C(C[C@H]1C=C[C@H](NC(=O)c2ccccc2)[C@H](CO)O1)Nc1ccc(-c2ccccc2)cc1	0	0	0	-6	-14
CO[C@@H]1CN(C)C(=O)c2ccc(NC(C)=O)cc2OC[C@H](C)N(Cc2ccc(F)cc2)C[C@@H]1C	1	2	13	-1	14
C[C@@H]1CCCCO[C@H](CN(C)C(=O)C2CCCCC2)[C@@H](C)CN([C@@H](C)CO)C(=O)c2cc(NC(=O)Nc3cccc4ccccc34)ccc2O1	-3	0	1	0	-15
CN(c1ccccc1)S(=O)(=O)c1ccc(C(=O)Nc2ccncc2)cc1	-1	-2	2	-28	-3
